Experimental data from different studies.
CDK1 with cyclin B: Cyclin-dependent kinase 1, with cyclin B (CDK1, Homo sapiens, UniProt P06493)
CDK1 with cyclin A: Cyclin-dependent kinase 1, with cyclin A (CDK1, Homo sapiens, UniProt P06493)
CDK1: Cyclin-dependent kinase 1 (CDK1, Homo sapiens, UniProt P06493)

| SMILES | target | read-out | mode | method | concentration | measurement | value |
| --- | --- | --- | --- | --- | --- | --- | --- |
| C=CC(=O)Nc1cc(Nc2nccc(Nc3cc(Cl)c(F)cc3C(C)(C)O)n2)c(OC)cc1N1CC[C@@H](N(C)C)C1 | CDK1 with cyclin B | enzyme activity | inhibitor |  | 1 µM | inhibition | -13% |
| CC(C)(O)[C@H]1CC[C@H](Nc2ccc3ncc(-c4cccc(C(F)(F)F)c4)n3n2)CC1 | CDK1 with cyclin A | enzyme activity | inhibitor |  | 1 µM | remaining activity | 95.4% |
| CCN(CC)CCNC(=O)c1c(C)[nH]c(/C=C2\C(=O)Nc3ccc(F)cc32)c1C | CDK1 with cyclin B | enzyme activity | inhibitor |  | 10 µM | inhibition | 10% |
| CC(C)n1cnc2c(Nc3cccc(Cl)c3)nc(NCCO)nc21 | CDK1 with cyclin A | cell-free assay |  |  | 0.5 µM | remaining signal | 78.5% |
| Cc1sc(C(=O)NC2COC2)cc1-n1cc(NC(=O)Nc2c(F)cccc2Cl)cn1 | CDK1 with cyclin B | enzyme activity | inhibitor |  | 10 µM | remaining activity | 92.7% |
| CNCc1ccc(-c2cc(-c3nc(-c4ccc(S(=O)(=O)C(C)C)cc4)cnc3N)on2)cc1 | CDK1 with cyclin B | enzyme activity | inhibitor |  | 2 µM | inhibition | 6% |
| Cc1ccc(-n2nc(C(C)(C)C)cc2NC(=O)Nc2ccc(OCCN3CCOCC3)c3ccccc23)cc1 | CDK1 with cyclin B | enzyme activity | inhibitor |  | 10 µM | inhibition | -6% |
| COc1cc2ncnc(Nc3ccc(Oc4ccccc4)cc3C)c2cc1OC | CDK1 with cyclin B | enzyme activity | inhibitor |  | 1 µM | inhibition | 3% |
| Cc1cc(NC(=O)c2cccc3cc(-c4cccc5[nH]nc(N)c45)ccc23)ccc1F | CDK1 with cyclin B | enzyme activity | inhibitor |  | 0.1 µM | activity vs control | 95% |
| Cc1ccc(Nc2nccc(N(C)c3ccc4c(C)n(C)nc4c3)n2)cc1S(N)(=O)=O | CDK1 with cyclin B | enzyme activity | inhibitor |  | 10 µM | inhibition | 29% |
| Cc1ccc(NC(=O)c2ccc(C)c(C(F)(F)F)c2)cc1C#Cc1nn(C2CCC(O)CC2)c2ncnc(N)c12 (stereo not drawn) | CDK1 with cyclin B | cell-free assay |  |  | 10 µM | remaining signal | 104% |
| CC(C)[C@H](CO)Nc1nc(Nc2cccc(Cl)c2)c2ncn(C(C)C)c2n1 | CDK1 with cyclin B | cell-free assay |  |  | 0.5 µM | remaining signal | 34.9% |
| COc1cc(Cl)c(C(=O)N[C@@H](CN[C@H]2CC[C@@H](N)CC2)Cc2ccc(C#N)cc2)cc1-c1ccc(CN[C@H](C)c2ccc(C)cc2)o1 | CDK1 with cyclin B | enzyme activity | inhibitor |  | 1 µM | remaining activity | 95% |
| CC(C)(C)c1nc(-c2cccc(NS(=O)(=O)c3c(F)cccc3F)c2F)c(-c2ccnc(N)n2)s1 | Cyclin-dependent kinase 1, with cyclin A2 (CDK1, Homo sapiens, UniProt P06493) | enzyme activity | inhibitor | radiometric | 1 µM | remaining activity | 84% |
| CCOc1cc(-c2nncn2C)ccc1Nc1ncc2cc(C)nc(NCC(C)(C)C)c2n1 | CDK1 with cyclin B | enzyme activity | inhibitor | FRET | 1 µM | inhibition | 30% |
| Nc1nc(Nc2ccc(S(N)(=O)=O)cc2)nn1C(=O)c1c(F)cccc1F | CDK1 with cyclin A | cell-free assay |  |  | 0.5 µM | remaining signal | 10.3% |
| CNC(=O)c1cc(Oc2ccc(NC(=O)Nc3ccc(Cl)c(C(F)(F)F)c3)cc2)ccn1 | CDK1 with cyclin B | enzyme activity | inhibitor |  | 10 µM | inhibition | 10% |
| CCCS(=O)(=O)Nc1ccc(F)c(C(=O)c2c[nH]c3ncc(-c4ccc(Cl)cc4)cc23)c1F | CDK1 with cyclin B | enzyme activity | inhibitor |  | 1 µM | inhibition | < 10% |
| Cc1cnc(NC2CCOCC2)nc1-n1cnc(C(=O)NC(CN)c2cc(F)cc(Cl)c2)c1 (stereo not drawn) | CDK1 with cyclin B | enzyme activity | inhibitor | radiometric | 1 µM | remaining activity | 20% |
| O=C(Nc1cnn(-c2csc(C(=O)NC3COC3)c2)c1)Nc1ccccc1Cl | Cyclin-dependent kinase 1, with cyclin E (CDK1, Homo sapiens, UniProt P06493) | enzyme activity | inhibitor |  | 5 µM | remaining activity | 94.7% |
| O=Nc1c(-c2c(O)[nH]c3ccccc23)[nH]c2ccccc12 | CDK1 with cyclin A | cell-free assay |  |  | 0.5 µM | remaining signal | 88.4% |
| CC(C)c1ccc(NC(=O)c2cccs2)c(-c2nc3ccccc3[nH]c2=O)c1 | CDK1 with cyclin B | enzyme activity | inhibitor |  | 1 µM | activity vs control | 107% |
| O=C1NC(=O)c2c1c1c3ccccc3[nH]c1n1cncc21 | CDK1 with cyclin A | cell-free assay |  |  | 0.5 µM | remaining signal | 94.8% |
| CC(C)(C)c1nc2c(s1)c1nc(N)ncc1c1ccc(NS(=O)(=O)c3c(F)cccc3F)c(F)c12 | Cyclin-dependent kinase 1, with cyclin B1 (CDK1, Homo sapiens, UniProt P06493) | enzyme activity | inhibitor | radiometric | 1 µM | remaining activity | 89% |
| N#CCCc1ccc2c(c1)-c1[nH]c3ccc([N+](=O)[O-])cc3c1CC(=O)N2 | CDK1 with cyclin B | cell-free assay |  |  | 0.5 µM | remaining signal | 9.89% |
| O=C(Nc1cnn(-c2csc(C(=O)NC3COC3)c2)c1)Nc1c(F)cccc1Cl | CDK1 with cyclin B | enzyme activity | inhibitor |  | 5 µM | remaining activity | 105% |
| O=C1NC(=O)c2cc(Nc3ccc(F)cc3)c(Nc3ccc(F)cc3)cc21 | CDK1 with cyclin B | cell-free assay |  |  | 0.5 µM | remaining signal | 103% |
| CSc1nc(C)c(-c2ccnc(Nc3ccc(N4CCOCC4)cc3)c2)[nH]1 | CDK1 | enzyme activity | inhibitor |  | 10 µM | inhibition | 62% |
| O=C1Nc2ccc(Cl)cc2C1=Cc1cc(Cl)c(O)c(Cl)c1 | CDK1 with cyclin A | cell-free assay |  |  | 0.5 µM | remaining signal | 91.9% |
| c1ccc(CNc2nc(N3CCOc4ccccc43)nc3c2CCCC3)cc1 | CDK1 | target engagement in cells | inhibitor | chemoproteomics | 20 mM | inhibition | -6.5% |
